Active and inactive are the calls of the source. No cut-off for these calls is given here.
Columns and labels:
[1] = target: Metabotropic glutamate receptor 4 (Rattus norvegicus, UniProt P31423); assay: Agonist activity against wild type rat mGlu4; type: functional
[2] = target: Metabotropic glutamate receptor 4 (Rattus norvegicus, UniProt P31423, R60A); assay: Agonist activity against rat mGlu4 R60A mutant
[3] = target: Metabotropic glutamate receptor 4 (Rattus norvegicus, UniProt P31423, K74A); assay: Agonist activity against rat mGlu4 K74A mutant
[4] = target: Metabotropic glutamate receptor 4 (Rattus norvegicus, UniProt P31423, S160A); assay: Agonist activity against rat mGlu4 S160A mutant
[5] = target: Metabotropic glutamate receptor 4 (Rattus norvegicus, UniProt P31423, S160D); assay: Agonist activity against rat mGlu4 S160D mutant
[6] = target: Metabotropic glutamate receptor 4 (Rattus norvegicus, UniProt P31423, R258A); assay: Agonist activity at rat mGlu4 R258A mutant
[7] = Agonist activity at rat mGlu4 R258Q/D262/R263 mutant
[8] = Agonist activity at rat mGlu4 loop beta-10-alpha7 region
[9] = target: Metabotropic glutamate receptor 7 (Rattus norvegicus, UniProt P35400); assay: Agonist activity at wild type rat mGlu7; type: functional
Outline: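 HEK293 cells were transiently transfected by electroporation with rat mGlu7 plasmid plus chimeric Gqα9 to couple to phospholipase C. They were grown in DMEM with 10% FBS on polyornithine-coated wells at 150 000 cells/well.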

[10] = target: Metabotropic glutamate receptor 7 (Rattus norvegicus, UniProt P35400, K60A); assay: Agonist activity at rat mGlu7 K60A mutant
[11] = target: Metabotropic glutamate receptor 7 (Rattus norvegicus, UniProt P35400, N74A); assay: Agonist activity at rat mGlu7 N74A mutant
[12] = target: Metabotropic glutamate receptor 7 (Rattus norvegicus, UniProt P35400, N74K); assay: Agonist activity at rat mGlu7 N74K mutant
[13] = Agonist activity at rat mGlu7 Q258R/D262/R263 mutant
[14] = Agonist activity at rat mGlu7 loop beta10-alpha7 region
[15] = Agonist activity at rat mGlu7 S229A mutant
[16] = Agonist activity at rat mGlu7 D314A mutant
Rattus norvegicus = species: Rattus norvegicus; assay: Ratio of pEC50 for antagonist activity against LSP4-202-induced rat mGlu7 activation transfected in HEK293 cells co-transfected with chimeric Gqi9 assessed as decrease in LSP4-202 potency to pEC50 for LSP4-202-induced rat mGlu7 activation transfected in HEK293 cells co-transfected with chimeric Gqi9; type: cell-based
Outline: (§1)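 IP-One HTRF IP1 read-out in HEK293 transiently expressing rat mGlu7 plus chimeric Gqα9, 24 h after electroporation. LSP4-2022 concentration-response was tested with derivatives at 30 or 100 µM. Gives pEC50, pEC50/pEC50 control ratio, and max as % of LSP4-2022 maximal effect over basal. Triplicates, n independent experiments; paired t-test.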

[17] = target: Metabotropic glutamate receptor 7 (Rattus norvegicus) (UniProt P35400); assay: Antagonist activity against LSP4-202-induced rat mGlu7 activation transfected in HEK293 cells co-transfected with chimeric Gqi9 assessed as decrease in LSP4-202 potency by measuring LSP4-202 maximum efficacy at 30 to 100 uM incubated for 24 hrs by IP-one HTRF assay relative to control; type: functional, cell-based; conditions: filed as antagonist, dose 30-100 µM; outline: as §1
[18] = target: Metabotropic glutamate receptor 7 (Rattus norvegicus) (UniProt P35400); assay: Antagonist activity against LSP4-202-induced rat mGlu7 activation transfected in HEK293 cells co-transfected with chimeric Gqi9 assessed as decrease in LSP4-202 potency by measuring LSP4-202 pEC50 incubated for 24 hrs by IP-one HTRF assay; type: functional, cell-based; outline: as §1

Sequence of Metabotropic glutamate receptor 7 (Rattus norvegicus) (P35400 whole entry): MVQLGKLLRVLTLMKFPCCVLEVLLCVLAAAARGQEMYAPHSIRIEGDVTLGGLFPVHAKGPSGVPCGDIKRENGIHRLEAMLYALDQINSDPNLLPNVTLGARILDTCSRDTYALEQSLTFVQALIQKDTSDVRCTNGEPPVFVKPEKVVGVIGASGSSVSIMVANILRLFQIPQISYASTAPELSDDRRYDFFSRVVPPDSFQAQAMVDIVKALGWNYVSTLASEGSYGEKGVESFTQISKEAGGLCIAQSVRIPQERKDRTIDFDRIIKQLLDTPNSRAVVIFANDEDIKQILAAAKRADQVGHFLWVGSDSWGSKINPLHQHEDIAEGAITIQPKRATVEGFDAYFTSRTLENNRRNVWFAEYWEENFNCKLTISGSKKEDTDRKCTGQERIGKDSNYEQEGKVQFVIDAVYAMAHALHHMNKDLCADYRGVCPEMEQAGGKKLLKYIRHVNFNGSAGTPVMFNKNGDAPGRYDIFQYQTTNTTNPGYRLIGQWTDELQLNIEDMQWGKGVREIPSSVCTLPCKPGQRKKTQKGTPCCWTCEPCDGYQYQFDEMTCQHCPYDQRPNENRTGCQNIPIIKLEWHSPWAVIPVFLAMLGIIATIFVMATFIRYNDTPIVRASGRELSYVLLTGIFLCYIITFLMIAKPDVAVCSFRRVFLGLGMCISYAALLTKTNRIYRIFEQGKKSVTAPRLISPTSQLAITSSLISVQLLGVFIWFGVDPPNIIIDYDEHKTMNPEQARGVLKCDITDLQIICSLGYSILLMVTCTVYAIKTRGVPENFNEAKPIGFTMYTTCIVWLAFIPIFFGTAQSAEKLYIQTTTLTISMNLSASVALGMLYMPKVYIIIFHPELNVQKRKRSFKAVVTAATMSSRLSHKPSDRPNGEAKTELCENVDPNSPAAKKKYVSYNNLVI
Sequence of Metabotropic glutamate receptor 4 (Rattus norvegicus, UniProt P31423) (P31423 whole entry): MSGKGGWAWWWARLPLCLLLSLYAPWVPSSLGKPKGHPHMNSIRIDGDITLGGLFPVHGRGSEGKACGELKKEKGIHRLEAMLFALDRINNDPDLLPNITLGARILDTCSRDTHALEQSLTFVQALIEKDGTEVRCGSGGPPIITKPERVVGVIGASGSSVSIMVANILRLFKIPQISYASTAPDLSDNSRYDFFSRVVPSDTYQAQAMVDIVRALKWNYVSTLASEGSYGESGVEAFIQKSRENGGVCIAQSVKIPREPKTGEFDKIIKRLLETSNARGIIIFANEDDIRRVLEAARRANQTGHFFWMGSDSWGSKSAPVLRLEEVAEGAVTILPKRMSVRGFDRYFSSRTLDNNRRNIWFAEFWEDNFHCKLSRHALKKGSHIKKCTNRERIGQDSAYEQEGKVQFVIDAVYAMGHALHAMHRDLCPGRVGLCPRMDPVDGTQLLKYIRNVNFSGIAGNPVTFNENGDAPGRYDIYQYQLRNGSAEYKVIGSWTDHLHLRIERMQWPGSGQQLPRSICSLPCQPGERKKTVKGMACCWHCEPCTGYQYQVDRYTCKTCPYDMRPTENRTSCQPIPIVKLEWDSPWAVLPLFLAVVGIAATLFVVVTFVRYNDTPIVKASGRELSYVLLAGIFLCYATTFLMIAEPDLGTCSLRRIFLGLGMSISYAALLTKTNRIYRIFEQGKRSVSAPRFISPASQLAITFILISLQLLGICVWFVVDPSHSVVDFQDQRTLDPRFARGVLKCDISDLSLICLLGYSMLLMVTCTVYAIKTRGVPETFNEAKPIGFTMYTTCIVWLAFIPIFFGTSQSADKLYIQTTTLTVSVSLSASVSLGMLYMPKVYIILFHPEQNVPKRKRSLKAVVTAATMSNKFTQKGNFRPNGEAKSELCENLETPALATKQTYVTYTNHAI
Sequence of Metabotropic glutamate receptor 4 (Rattus norvegicus, UniProt P31423, K74A) (P31423 33-912 K74A limits assumed): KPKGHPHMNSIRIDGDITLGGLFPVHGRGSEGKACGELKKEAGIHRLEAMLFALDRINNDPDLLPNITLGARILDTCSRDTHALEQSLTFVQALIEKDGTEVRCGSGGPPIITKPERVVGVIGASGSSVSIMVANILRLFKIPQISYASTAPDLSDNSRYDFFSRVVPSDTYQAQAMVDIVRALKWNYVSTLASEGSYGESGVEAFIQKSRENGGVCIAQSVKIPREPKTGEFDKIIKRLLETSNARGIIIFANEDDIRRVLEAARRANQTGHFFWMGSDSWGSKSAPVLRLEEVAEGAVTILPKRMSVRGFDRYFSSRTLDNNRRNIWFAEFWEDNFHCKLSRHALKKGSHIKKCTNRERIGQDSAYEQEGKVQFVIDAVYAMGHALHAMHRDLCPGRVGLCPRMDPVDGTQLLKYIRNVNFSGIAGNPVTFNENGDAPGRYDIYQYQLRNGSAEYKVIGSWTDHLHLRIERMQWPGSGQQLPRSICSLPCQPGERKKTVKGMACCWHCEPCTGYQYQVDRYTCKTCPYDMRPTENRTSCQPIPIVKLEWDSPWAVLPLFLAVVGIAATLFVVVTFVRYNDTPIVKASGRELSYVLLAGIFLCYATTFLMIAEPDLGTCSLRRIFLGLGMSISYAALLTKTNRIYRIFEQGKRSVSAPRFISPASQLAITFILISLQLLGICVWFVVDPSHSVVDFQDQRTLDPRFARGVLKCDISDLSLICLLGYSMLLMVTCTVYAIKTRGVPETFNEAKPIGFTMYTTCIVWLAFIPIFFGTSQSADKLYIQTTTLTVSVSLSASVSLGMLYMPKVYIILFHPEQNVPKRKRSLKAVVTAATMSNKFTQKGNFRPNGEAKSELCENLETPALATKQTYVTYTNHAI
Sequence of Metabotropic glutamate receptor 4 (Rattus norvegicus, UniProt P31423, S160A) (P31423 33-912 S160A limits assumed): as the sequence (P31423 33-912 K74A limits assumed) above, with A42K, S128A counted along it
Sequence of Metabotropic glutamate receptor 4 (Rattus norvegicus, UniProt P31423, R258A) (P31423 33-912 R258A limits assumed): as the sequence (P31423 33-912 K74A limits assumed) above, with A42K, R226A counted along it
Sequence of Metabotropic glutamate receptor 7 (Rattus norvegicus, UniProt P35400, K60A) (P35400 35-915 K60A limits assumed): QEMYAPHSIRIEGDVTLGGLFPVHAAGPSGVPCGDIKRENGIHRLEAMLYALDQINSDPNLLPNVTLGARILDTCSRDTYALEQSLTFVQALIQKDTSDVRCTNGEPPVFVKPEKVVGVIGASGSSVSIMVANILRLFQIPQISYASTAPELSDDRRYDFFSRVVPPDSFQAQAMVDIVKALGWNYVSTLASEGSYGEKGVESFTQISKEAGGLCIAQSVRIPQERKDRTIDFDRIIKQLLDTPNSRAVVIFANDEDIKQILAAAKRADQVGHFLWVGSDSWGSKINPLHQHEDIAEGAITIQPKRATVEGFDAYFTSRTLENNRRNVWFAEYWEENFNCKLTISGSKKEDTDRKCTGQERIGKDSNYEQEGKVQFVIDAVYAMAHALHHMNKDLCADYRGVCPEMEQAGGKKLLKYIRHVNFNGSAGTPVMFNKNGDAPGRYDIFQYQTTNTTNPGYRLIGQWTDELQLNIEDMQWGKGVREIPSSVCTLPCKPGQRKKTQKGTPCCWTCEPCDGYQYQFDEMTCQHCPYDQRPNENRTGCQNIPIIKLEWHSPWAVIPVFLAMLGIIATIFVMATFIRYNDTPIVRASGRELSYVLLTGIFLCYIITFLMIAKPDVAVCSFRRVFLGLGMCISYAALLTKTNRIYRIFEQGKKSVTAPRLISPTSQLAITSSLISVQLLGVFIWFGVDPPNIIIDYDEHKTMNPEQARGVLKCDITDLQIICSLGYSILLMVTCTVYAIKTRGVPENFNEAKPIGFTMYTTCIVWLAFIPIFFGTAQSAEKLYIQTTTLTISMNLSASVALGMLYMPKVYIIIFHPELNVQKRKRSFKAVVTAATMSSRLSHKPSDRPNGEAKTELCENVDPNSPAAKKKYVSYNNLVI
Sequence of Metabotropic glutamate receptor 4 (Rattus norvegicus, UniProt P31423, R60A) (P31423 33-912 R60A limits assumed): as the sequence (P31423 33-912 K74A limits assumed) above, with R28A, A42K counted along it
Sequence of Metabotropic glutamate receptor 7 (Rattus norvegicus, UniProt P35400) (P35400 whole entry): as the sequence (P35400 whole entry) above
Sequence of Metabotropic glutamate receptor 4 (Rattus norvegicus, UniProt P31423, S160D) (P31423 33-912 S160D limits assumed): as the sequence (P31423 33-912 K74A limits assumed) above, with A42K, S128D counted along it
Sequence of Metabotropic glutamate receptor 7 (Rattus norvegicus, UniProt P35400, N74A) (P35400 35-915 N74A limits assumed): as the sequence (P35400 35-915 K60A limits assumed) above, with A26K, N40A counted along it
Sequence of Metabotropic glutamate receptor 7 (Rattus norvegicus, UniProt P35400, N74K) (P35400 35-915 N74K limits assumed): as the sequence (P35400 35-915 K60A limits assumed) above, with A26K, N40K counted along it

For N[C@@H](CCP(=O)(O)O)C(=O)O, the EC50 [1] was 0.343 µM, the EC50 [2] was 1.16 µM and the EC50 [3] was 0.23 µM. For the same compound, the EC50 [4] was 2.66 µM, the EC50 [5] was 12.3 µM and the EC50 [6] was 1.87 µM. The EC50 [7] was 11.1 µM, the EC50 [8] was 0.505 µM and the EC50 [9] was greater than 100 µM. For the same compound, the EC50 [10] was 1980 µM, the EC50 [11] was greater than 100 µM and the EC50 [12] was 10.5 µM. The EC50 [13] was greater than 100 µM, the EC50 [14] was 45 µM and the EC50 [15] was 182 µM. It also gave an EC50 [16] greater than 1000 µM.

Work on O=C(COc1ccc(I)cc1)c1ccc(O)cc1 yielded a Ratio (Rattus norvegicus) of 0.83 and an Emax [17] of 98.3%.

In the case of Cc1ccc(OCC(=O)c2ccc(O)cc2)cc1, the Ratio (Rattus norvegicus) is reported as 0.96 and the Emax [17] is reported as 95.4%.

With O=C(COc1ccc([N+](=O)[O-])c([N+](=O)[O-])c1)c1ccc(O)cc1 the Ratio (Rattus norvegicus) was 1 and the Emax [17] was 101%.

With O=C(COc1ccc(Cl)cc1)c1ccc(O)cc1 the Ratio (Rattus norvegicus) was 0.83 and the Emax [17] was 98.5%.

For COc1ccc(C(=O)COc2ccc([N+](=O)[O-])cc2)cc1, the Ratio (Rattus norvegicus) was 0.95 and the Emax [17] was 85.2%.

For O=C(COc1ccc(Br)cc1Br)c1ccc(O)cc1, the Ratio (Rattus norvegicus) was 0.97 and the Emax [17] was 96.1%.

With O=c1c2ccc(O)cc2oc2c1oc1ccc(I)cc12 the inhibition [18] was “inactive”.

With O=C(COc1ccc(F)cc1F)c1ccc(O)cc1 the Ratio (Rattus norvegicus) was 1.04 and the Emax [17] was 100%.

Compound COc1ccc(OCC(=O)c2ccc(O)cc2)cc1 has a Ratio (Rattus norvegicus) of 0.96 and an Emax [17] of 97.6%.

O=C(O)c1ccc(OCC(=O)c2ccc(O)cc2)cc1 showed a Ratio (Rattus norvegicus) of 1.07 and an Emax [17] of 98.6%.

With COc1ccc(C(=O)COc2ccc(C#N)cc2)cc1 the Ratio (Rattus norvegicus) was 0.95 and the Emax [17] was 89.4%.

In the case of O=c1c2ccccc2oc2c1sc1ccccc12, the inhibition [18] is reported as “inactive”.

COc1ccc(OCC(=O)c2ccc(O)cc2)cc1OC gave a Ratio (Rattus norvegicus) of 0.99 and an Emax [17] of 96%.

Compound O=C(COc1c(Cl)cc(Br)cc1Cl)c1ccc(O)cc1 has a Ratio (Rattus norvegicus) of 1.01 and an Emax [17] of 101%.

COc1ccc(C(=O)COc2ccc(C(F)(F)F)cc2)cc1 gave a Ratio (Rattus norvegicus) of 0.97 and an Emax [17] of 96.6%.

Compound O=C(COc1ccc([N+](=O)[O-])cc1)c1ccc(O)cc1 has a Ratio (Rattus norvegicus) of 0.87 and an Emax [17] of 98.5%.

With O=C(COc1cccc(O)c1)c1ccc(O)cc1 the Ratio (Rattus norvegicus) was 1.03 and the Emax [17] was 96.8%.

For COc1ccc2c(=O)c3oc4ccc(I)cc4c3oc2c1, the inhibition [18] was “inactive”.

In the case of O=c1c2ccccc2oc2c1oc1cc(O)ccc12, the inhibition [18] is reported as “inactive”.

Work on O=C(COc1ccc(Cl)cc1Cl)c1ccc(O)cc1 yielded a Ratio (Rattus norvegicus) of 0.94 and an Emax [17] of 92.3%.

For COc1ccc2c(c1)oc1c(=O)c3ccccc3oc12, the inhibition [18] was “inactive”.

With O=C(COc1ccc(C(F)(F)F)cc1)c1ccc(O)cc1 the Ratio (Rattus norvegicus) was 0.91 and the Emax [17] was 101%.

From ChEMBL document CHEMBL5523707, “Novel Inhibitory Site Revealed by XAP044 Mode of Action on the Metabotropic Glutamate 7 Receptor Venus Flytrap Domain” (J Med Chem, 2024)
